For eight molecules, IC50 and MIC results are on record in ChEMBL document CHEMBL2417414, “Total synthesis and biological evaluation of clavaminol-G and its analogs” (Eur J Med Chem, 2013).

Values after ≈ are worked out from the molar mass of the structure shown.

As a reminder, the IC50 is the point on the concentration scale where inhibition reaches its midpoint. In general, MIC refers to the lowest concentration that inhibits growth of the organism.

The test system of one assay is A549. Kind of assay: Cytotoxicity against human A549 cells by MTT assay. In kind it is functional, cell-based. The method in brief: (§1)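 MTT assay on ATCC lines: A549 (CCL-185, alveolar adenocarcinoma), HeLa (CCL-2, cervical), MDA-MB-231 (HTB-26) and MCF7 (HTB-22, breast adenocarcinoma). IC50 calculated from absorbance dose–response curves. Values are the average of two independent experiments.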

The test system of the next assay is HeLa. Put plainly: Cytotoxicity against human HeLa cells by MTT assay. It counts as functional, cell-based. In short, it runs like this:
as §1

The subject of another assay is MCF7. Kind of assay: Cytotoxicity against human MCF7 cells by MTT assay. In kind it is functional, cell-based. The method in brief: as §1
On the technique in general: Formazan colour is commonly taken as a measure of viable cells.

For a further assay, the system named is MDA-MB-231. Put plainly: Cytotoxicity against human MDA-MB-231 cells by MTT assay. In kind it is functional, cell-based. The method in brief:
as §1

The test system of assay [1] is Candida albicans. Kind of assay: Antifungal activity against Candida albicans MTCC 1637 after 24 hrs by well diffusion method. It counts as functional. Particulars: MTCC 1637, 24 h; call rule not given here. The method in brief: (§2)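 Agar well diffusion on Mueller-Hinton agar seeded with 0.1 mL of suspension at 1.5 × 10^8 CFU/mL (0.5 McFarland). Fluconazole and miconazole served as positive controls, DMSO as negative control. Plates incubated 24 h at 30 °C. MIC taken as the lowest amount giving an inhibition zone; duplicates, mean reported.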
Background: A growth-free zone around the sample is the usual read-out of agar diffusion tests.

The test system of the next assay is Candida parapsilosis. Put plainly: Antifungal activity against Candida parapsilosis MTCC 1744 after 24 hrs by well diffusion method. Particulars: Lodderomyces parapsilosis, MTCC 1744, 24 h. In kind it is functional. The method in brief: (§3)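 MTCC strains spread on Mueller-Hinton agar plates with 0.1 mL of suspension at 1.5 × 10^8 CFU/mL (0.5 McFarland). Neomycin served as the antibacterial control, fluconazole and miconazole as antifungal controls, and DMSO as the negative control. Plates incubated 24 h at 30 °C. MIC was taken as the lowest amount giving an inhibition zone. Duplicates, mean reported.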

The subject of assay [2] is Candida albicans. Kind of assay: Antifungal activity against Candida albicans MTCC 854 after 24 hrs by well diffusion method. In kind it is functional. Particulars: MTCC 854, 24 h. The method in brief: as §2
For assay [3], the system named is Candida albicans. Put plainly: Antifungal activity against Candida albicans MTCC 7315 after 24 hrs by well diffusion method. It counts as functional. Particulars: MTCC 7315, 24 h. The method in brief:
as §2

The subject of assay [4] is Staphylococcus aureus. Put plainly: Antibacterial activity against Staphylococcus aureus MLS16 MTCC 2940 after 24 hrs by well diffusion method. It counts as functional. Particulars: MLS16 MTCC 2940, 24 h. The method in brief: as §3
For assay [5], the system named is Staphylococcus aureus. Put plainly: Antibacterial activity against Staphylococcus aureus MTCC 96 after 24 hrs by well diffusion method. In kind it is functional. Particulars: MTCC 96, 24 h. In short, it runs like this:
as §3

The test system of assay [6] is Candida albicans. Kind of assay: Antifungal activity against Candida albicans MTCC 3018 after 24 hrs by well diffusion method. In kind it is functional. Particulars: MTCC 3018, 24 h. The method in brief:
as §2

The next assay relates to Bacillus subtilis. Kind of assay: Antibacterial activity against Bacillus subtilis MTCC 121 after 24 hrs by well diffusion method. In kind it is functional. Particulars: MTCC 121, 24 h. In short, it runs like this: as §3
The subject of assay [7] is Candida albicans. Kind of assay: Antifungal activity against Candida albicans MTCC 4748 after 24 hrs by well diffusion method. In kind it is functional. Particulars: MTCC 4748, 24 h. In short, it runs like this:
as §2

The test system of a further assay is Pseudomonas aeruginosa. Put plainly: Antibacterial activity against Pseudomonas aeruginosa MTCC 2453 after 24 hrs by well diffusion method. In kind it is functional. Particulars: MTCC 2453, 24 h. The method in brief:
as §3

The subject of a further assay is Raoultella planticola. Put plainly: Antibacterial activity against Klebsiella planticola MTCC 530 after 24 hrs by well diffusion method. In kind it is functional. Particulars: MTCC 530, 24 h. The method in brief: as §3
For another assay, the system named is Micrococcus luteus. Put plainly: Antibacterial activity against Micrococcus luteus MTCC 2470 after 24 hrs by well diffusion method. It counts as functional. Particulars: MTCC 2470, 24 h. In short, it runs like this: as §3
Another assay has as its system Nakaseomyces glabratus. Kind of assay: Antifungal activity against Candida glabrata MTCC 3019 after 24 hrs by well diffusion method. It counts as functional. Particulars: MTCC 3019, 24 h. The method in brief: as §3
Assay [8] has as its system Candida albicans. Put plainly: Antifungal activity against Candida albicans MTCC 3017 after 24 hrs by well diffusion method. In kind it is functional. Particulars: MTCC 3017, 24 h. In short, it runs like this: as §2
Assay [9] relates to Candida albicans. Kind of assay: Antifungal activity against Candida albicans MTCC 183 after 24 hrs by well diffusion method. In kind it is functional. Particulars: MTCC 183, 24 h. The method in brief: as §2
A further assay deals with [Candida] aaseri. Kind of assay: Antifungal activity against Candida aaseri MTCC 1962 after 24 hrs by well diffusion method. It counts as functional. Particulars: Yamadazyma aaseri, MTCC 1962, 24 h. In short, it runs like this: as §3
The next assay deals with Pichia sporocuriosa. Kind of assay: Antifungal activity against Issatchenkia hanoiensis MTCC 4755 after 24 hrs by well diffusion method. In kind it is functional. Particulars: MTCC 4755, 24 h. The method in brief:
as §3

The subject of assay [10] is Candida albicans. Put plainly: Antifungal activity against Candida albicans MTCC 3958 after 24 hrs by well diffusion method. In kind it is functional. Particulars: MTCC 3958, 24 h. In short, it runs like this: as §2
Another assay concerns Pichia kudriavzevii. Kind of assay: Antifungal activity against Issatchenkia orientalis MTCC 3020 after 24 hrs by well diffusion method. It counts as functional. Particulars: MTCC 3020, 24 h. The method in brief: as §3
For a further assay, the system named is Escherichia coli. Put plainly: Antibacterial activity against Escherichia coli MTCC 739 after 24 hrs by well diffusion method. It counts as functional. Particulars: MTCC 739, 24 h. In short, it runs like this: as §3
The mark [11] stands for this setting: Homo sapiens, A549, read-out: IC50.
[12] abbreviates: Homo sapiens, HeLa, read-out: IC50.
Where [13] appears, read: Homo sapiens, MCF7, read-out: IC50.
Where [14] appears, read: Homo sapiens, MDA-MB-231, read-out: IC50.

For `CCCCCCCCCC(O)CNC(C)=O` (stereo not drawn), the IC50 entry in the assay with A549 (a549), in the assay on HeLa (hela), with MCF7 (mcf7) and in the assay with MDA-MB-231 (mda-mb-231) was “Not Active” in each case.

`CCCCCCCCCC(O)CN` (stereo not drawn): the IC50 in the assay with A549 (setting [11]) is 6.78 µM; in the assay on HeLa (setting [12]) it was 4.36 µM; in the assay on MCF7 (setting [13]), 3.88 µM; with MDA-MB-231 (setting [14]) it was 4.02 µM. Moreover, the MIC with Candida albicans [1], with Candida parapsilosis, in the assay on Candida albicans [2], in the assay with Candida albicans [3], in the assay on Staphylococcus aureus [4] and with Staphylococcus aureus [5] was 18.8 mg/L (≈ 100 µM) each time. Moreover, the MIC with Candida albicans [6], in the assay on Bacillus subtilis, with Candida albicans [7], with Pseudomonas aeruginosa, against Raoultella planticola and against Micrococcus luteus was 18.8 mg/L (≈ 100 µM) in each case. In addition, the MIC (against Nakaseomyces glabratus; against Candida albicans [8]; with Candida albicans [9]; in assay [Candida] aaseri; with Pichia sporocuriosa; against Candida albicans [10]) was 18.8 mg/L (≈ 100 µM) in each case. The MIC with Pichia kudriavzevii and in the assay on Escherichia coli was 18.8 mg/L (≈ 100 µM) each time.

On to `COC(=O)CCCCCCCCC(O)CN` (stereo not drawn), for which the IC50 turned out to be 7.89 µM in the assay with A549 (setting [11]), 3.59 µM in the assay with HeLa (setting [12]), 10.2 µM in the assay on MCF7 (setting [13]) and 29.8 µM with MDA-MB-231 (setting [14]).

Consider `NCC(O)CCCCCCCCC(=O)O` (stereo not drawn), for which the IC50 result in the assay on A549 (a549), in the assay with HeLa (hela), with MCF7 (mcf7) and in the assay on MDA-MB-231 (mda-mb-231) was “Not Active” each time.

As for `NCC(O)CCCCCCCCCO` (stereo not drawn), the concentration for half-maximal inhibition (IC50) with A549 (setting [11]) was 16.2 µM; with HeLa (setting [12]), 8.79 µM; with MCF7 (mcf7), “Not Active”; in the assay on MDA-MB-231 (mda-mb-231), “Not Active”.

For the molecule `COc1cccc2c1C(=O)c1c(O)c3c(c(O)c1C2=O)C[C@@](O)(C(=O)CO)C[C@@H]3O[C@H]1C[C@H](N)[C@H](O)[C@H](C)O1` [DOXORUBICIN], the IC50 stood at 1.05 µM in the assay with MCF7 (setting [13]) and 0.5 µM in the assay on MDA-MB-231 (setting [14]).

Regarding `OC(Cn1cncn1)(Cn1cncn1)c1ccc(F)cc1F` [FLUCONAZOLE], the MIC against Candida albicans [1] was determined as 75 mg/L (≈ 245 µM); against Candida parapsilosis it was 18.8 mg/L (≈ 61.2 µM); with Candida albicans [2] it was 37.5 mg/L (≈ 122 µM); with Candida albicans [3], 37.5 mg/L (≈ 122 µM); against Candida albicans [6], 37.5 mg/L (≈ 122 µM); in the assay with Candida albicans [7], 37.5 mg/L (≈ 122 µM). Further, the MIC was 75 mg/L (≈ 245 µM) against Nakaseomyces glabratus; 75 mg/L (≈ 245 µM) in the assay on Candida albicans [8]; 37.5 mg/L (≈ 122 µM) in the assay with Candida albicans [9]; 37.5 mg/L (≈ 122 µM) in assay [Candida] aaseri; 75 mg/L (≈ 245 µM) against Pichia sporocuriosa; 75 mg/L (≈ 245 µM) against Candida albicans [10]. This molecule came in with an MIC with Pichia kudriavzevii of 150 mg/L (≈ 490 µM).

As to `Clc1ccc(COC(Cn2ccnc2)c2ccc(Cl)cc2Cl)c(Cl)c1` (stereo not drawn) [MICONAZOLE], the MIC in the assay with Candida albicans [1], against Candida parapsilosis, with Candida albicans [2], in the assay with Candida albicans [3], against Candida albicans [6] and in the assay with Candida albicans [7] was 9.37 mg/L (≈ 22.5 µM) throughout. Further, the MIC (against Nakaseomyces glabratus; in the assay with Candida albicans [8]; with Candida albicans [9]; in assay [Candida] aaseri; in the assay on Pichia sporocuriosa; in the assay on Candida albicans [10]) was 9.37 mg/L (≈ 22.5 µM) in each case. Further, 9.37 mg/L (≈ 22.5 µM) was the least that counted as inhibitory in the assay with Pichia kudriavzevii (MIC).
